Experimental data from the M2OR odorant receptor database.

Legend:
Settings in all cases: stereoisomer not certain
OR2B11 (Homo sapiens) = biological target: T1, OR2B11 (Homo sapiens) (UniProt Q5JQS5)
T1 sequence (whole entry): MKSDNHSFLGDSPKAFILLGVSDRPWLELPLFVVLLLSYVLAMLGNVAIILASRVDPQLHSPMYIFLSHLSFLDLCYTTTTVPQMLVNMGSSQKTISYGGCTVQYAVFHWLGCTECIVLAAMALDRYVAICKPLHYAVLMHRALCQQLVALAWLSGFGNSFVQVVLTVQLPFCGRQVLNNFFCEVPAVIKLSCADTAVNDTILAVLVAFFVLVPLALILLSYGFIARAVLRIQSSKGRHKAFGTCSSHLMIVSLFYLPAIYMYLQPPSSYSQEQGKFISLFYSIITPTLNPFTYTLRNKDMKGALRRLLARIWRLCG
Method in brief: (§1)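 Each entry records the cell line, G-protein, co-transfected protein and tags used. Methods varied with the source, often transient luciferase assays in mammalian cell lines. A receptor–molecule pair is called responsive (active) if the original authors judged its signal statistically different from baseline and non-responsive (inactive) otherwise.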

OR2A7 = system: T2, OR2A7
T2 sequence (whole entry): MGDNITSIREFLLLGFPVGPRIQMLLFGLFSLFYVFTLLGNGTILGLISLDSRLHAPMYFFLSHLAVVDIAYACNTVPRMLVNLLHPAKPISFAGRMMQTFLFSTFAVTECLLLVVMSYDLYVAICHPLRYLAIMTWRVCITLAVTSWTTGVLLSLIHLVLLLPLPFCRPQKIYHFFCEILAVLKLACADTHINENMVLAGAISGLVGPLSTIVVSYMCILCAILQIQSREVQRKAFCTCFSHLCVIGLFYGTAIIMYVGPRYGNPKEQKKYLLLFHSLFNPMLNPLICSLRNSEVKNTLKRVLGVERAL
Method in brief: as §1

OR2AE1 (Homo sapiens) = biological target: T3, OR2AE1 (Homo sapiens) (UniProt Q8NHA4)
T3 sequence (whole entry): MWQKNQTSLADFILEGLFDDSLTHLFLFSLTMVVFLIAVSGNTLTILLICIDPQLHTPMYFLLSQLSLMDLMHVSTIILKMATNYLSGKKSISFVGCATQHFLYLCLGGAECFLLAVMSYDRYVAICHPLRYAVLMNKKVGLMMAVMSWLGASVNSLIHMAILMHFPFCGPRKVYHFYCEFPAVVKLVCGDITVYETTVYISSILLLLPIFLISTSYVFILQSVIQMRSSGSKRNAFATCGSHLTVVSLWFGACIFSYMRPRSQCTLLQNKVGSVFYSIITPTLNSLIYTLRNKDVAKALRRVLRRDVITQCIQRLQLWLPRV
Method in brief: as §1

OR2AG1 (Homo sapiens) = biological target: T4, OR2AG1 (Homo sapiens) (UniProt Q9H205)
T4 sequence (whole entry): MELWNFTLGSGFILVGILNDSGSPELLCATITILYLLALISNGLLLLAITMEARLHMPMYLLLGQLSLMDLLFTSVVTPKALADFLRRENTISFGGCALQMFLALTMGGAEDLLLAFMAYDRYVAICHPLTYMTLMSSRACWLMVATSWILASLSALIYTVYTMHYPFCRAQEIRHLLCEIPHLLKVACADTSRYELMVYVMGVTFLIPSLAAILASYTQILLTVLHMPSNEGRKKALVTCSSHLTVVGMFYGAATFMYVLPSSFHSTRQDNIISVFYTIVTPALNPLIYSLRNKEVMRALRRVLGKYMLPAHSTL
Method in brief: as §1

OR2AG2 (Homo sapiens) = biological target: T5, OR2AG2 (Homo sapiens) (UniProt A6NM03)
T5 sequence (whole entry): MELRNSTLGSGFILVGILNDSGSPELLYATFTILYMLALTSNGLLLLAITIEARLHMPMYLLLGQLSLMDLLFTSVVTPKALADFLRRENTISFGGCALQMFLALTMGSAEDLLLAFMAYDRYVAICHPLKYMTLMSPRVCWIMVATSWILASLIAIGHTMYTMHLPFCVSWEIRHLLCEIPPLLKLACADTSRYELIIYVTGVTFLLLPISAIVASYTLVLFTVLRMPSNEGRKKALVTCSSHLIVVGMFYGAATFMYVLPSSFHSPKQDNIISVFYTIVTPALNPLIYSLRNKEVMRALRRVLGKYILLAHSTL
Method in brief: as §1

OR2AK2 (Homo sapiens) = biological target: T6, OR2AK2 (Homo sapiens) (UniProt Q8NG84)
T6 sequence (whole entry): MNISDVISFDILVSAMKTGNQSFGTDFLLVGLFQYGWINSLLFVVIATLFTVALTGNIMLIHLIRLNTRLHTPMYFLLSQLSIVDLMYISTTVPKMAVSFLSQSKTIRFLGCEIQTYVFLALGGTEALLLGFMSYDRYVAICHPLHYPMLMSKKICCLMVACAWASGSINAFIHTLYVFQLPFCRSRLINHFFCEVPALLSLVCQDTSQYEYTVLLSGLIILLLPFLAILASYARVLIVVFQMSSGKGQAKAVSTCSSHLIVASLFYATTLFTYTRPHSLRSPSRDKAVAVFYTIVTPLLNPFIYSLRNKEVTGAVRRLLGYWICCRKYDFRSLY
Method in brief: as §1

OR2AP1 (Homo sapiens) = biological target: T7, OR2AP1 (Homo sapiens) (UniProt Q8NGE2)
T7 sequence (whole entry): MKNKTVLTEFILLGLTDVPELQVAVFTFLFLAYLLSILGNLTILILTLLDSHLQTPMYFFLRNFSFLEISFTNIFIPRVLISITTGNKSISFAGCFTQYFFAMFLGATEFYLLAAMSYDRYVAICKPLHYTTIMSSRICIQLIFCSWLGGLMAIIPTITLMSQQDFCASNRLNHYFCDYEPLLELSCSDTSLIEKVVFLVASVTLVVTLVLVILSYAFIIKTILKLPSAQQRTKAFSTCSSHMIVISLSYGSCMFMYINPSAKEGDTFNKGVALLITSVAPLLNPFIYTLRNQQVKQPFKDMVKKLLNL
Method in brief: as §1

OR2AT4 (Homo sapiens) = biological target: T8, OR2AT4 (Homo sapiens) (UniProt A6NND4)
T8 sequence (whole entry): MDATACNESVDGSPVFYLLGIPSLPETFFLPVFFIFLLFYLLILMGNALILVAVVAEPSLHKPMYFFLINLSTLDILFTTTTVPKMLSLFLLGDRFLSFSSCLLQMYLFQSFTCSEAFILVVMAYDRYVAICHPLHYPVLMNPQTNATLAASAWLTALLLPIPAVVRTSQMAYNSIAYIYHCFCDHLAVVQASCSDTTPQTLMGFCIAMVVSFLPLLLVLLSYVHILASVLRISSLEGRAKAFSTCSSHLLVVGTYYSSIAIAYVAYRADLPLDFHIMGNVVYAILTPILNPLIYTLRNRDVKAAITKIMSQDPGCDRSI
Method in brief: as §1

OR2B2 (Homo sapiens) = biological target: T9, OR2B2 (Homo sapiens) (UniProt Q9GZK3)
T9 sequence (whole entry): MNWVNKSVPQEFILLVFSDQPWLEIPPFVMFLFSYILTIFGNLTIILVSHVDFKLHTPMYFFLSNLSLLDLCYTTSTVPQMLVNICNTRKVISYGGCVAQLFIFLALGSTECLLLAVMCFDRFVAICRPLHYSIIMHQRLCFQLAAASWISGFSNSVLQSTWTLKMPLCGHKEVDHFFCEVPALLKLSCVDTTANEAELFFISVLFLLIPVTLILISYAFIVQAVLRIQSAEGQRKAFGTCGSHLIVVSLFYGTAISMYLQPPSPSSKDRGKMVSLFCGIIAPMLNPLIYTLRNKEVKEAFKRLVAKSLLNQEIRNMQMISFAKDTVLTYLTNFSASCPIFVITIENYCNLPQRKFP
Method in brief: as §1

OR2AJ1 (Homo sapiens) = biological target: T10, OR2AJ1 (Homo sapiens) (UniProt Q8NGZ0)
T10 sequence (whole entry): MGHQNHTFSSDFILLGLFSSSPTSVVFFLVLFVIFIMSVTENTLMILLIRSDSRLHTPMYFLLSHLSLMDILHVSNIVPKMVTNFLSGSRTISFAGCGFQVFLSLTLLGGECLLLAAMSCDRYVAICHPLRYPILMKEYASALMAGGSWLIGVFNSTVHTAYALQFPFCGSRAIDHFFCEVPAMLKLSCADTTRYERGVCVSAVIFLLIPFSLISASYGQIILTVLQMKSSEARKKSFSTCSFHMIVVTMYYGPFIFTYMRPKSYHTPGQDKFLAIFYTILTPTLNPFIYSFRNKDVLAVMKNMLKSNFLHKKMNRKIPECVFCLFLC
Method in brief: as §1

Structure (SMILES) | odorant receptor agonist call (OR2B11 (Homo sapiens)) | odorant receptor agonist call (OR2A7) | odorant receptor agonist call (OR2AE1 (Homo sapiens)) | odorant receptor agonist call (OR2AG1 (Homo sapiens)) | odorant receptor agonist call (OR2AG2 (Homo sapiens)) | odorant receptor agonist call (OR2AK2 (Homo sapiens)) | odorant receptor agonist call (OR2AP1 (Homo sapiens)) | odorant receptor agonist call (OR2AT4 (Homo sapiens)) | odorant receptor agonist call (OR2B2 (Homo sapiens)) | odorant receptor agonist call (OR2AJ1 (Homo sapiens))
c1ccc2ncccc2c1 | active |  |  |  |  |  |  |  |  | 
CCC1OC(C)=C(O)C1=O (stereo not drawn) | inactive | inactive | inactive | inactive | inactive | inactive | inactive | inactive | inactive | 
CCCCCC(=O)C(C)C(C)=O (stereo not drawn) | inactive |  | inactive | inactive | inactive | inactive | inactive | inactive | inactive | inactive
CCCCCC(S)C(C)CO (stereo not drawn) | inactive |  | inactive | inactive | inactive | active | inactive | inactive | active | inactive
CC1=C(O)C(=O)OC1C (stereo not drawn) | inactive | inactive | inactive | inactive | inactive | inactive | inactive | inactive | inactive | 
CC(=O)c1c(C)c([N+](=O)[O-])c(C(C)(C)C)c([N+](=O)[O-])c1C | inactive |  | inactive | inactive | inactive | inactive | inactive | inactive | inactive | inactive
C1CCC(SSC2CCCCC2)CC1 | active |  |  |  |  |  |  |  |  | 
CC(C)C1OC(C)(C)OCC1(C)C (stereo not drawn) |  |  |  | inactive |  |  |  |  |  | 
O=c1ccc2ccccc2o1 | active |  |  |  |  |  |  |  |  | 
Cc1cnc(C)c(C)n1 | inactive | inactive | inactive | inactive | inactive | inactive | inactive | inactive | inactive | 
CCCCCCC=CCCC=O | inactive | inactive | inactive | inactive | inactive | inactive | inactive | inactive | inactive | inactive
